Measurements published in ChEMBL document CHEMBL1777685, “Biological evaluation of novel benzisoxazole derivatives as PPARδ agonists” (Bioorg Med Chem, 2011).
Activity calls are given as the source filed them. The calls are words filed in the database; no cut-off is given here.

How the values were obtained:
[1] = target: T1, Peroxisome proliferator-activated receptor alpha (Homo sapiens, UniProt Q07869); test: Agonist activity at human PPARalpha-LBD expressed in CV1 cells co-transfected with Gal4 after 40 hrs by luciferase based transactivation assay; assay type: functional, cell-based, CV-1
T1 sequence (Q07869 whole entry): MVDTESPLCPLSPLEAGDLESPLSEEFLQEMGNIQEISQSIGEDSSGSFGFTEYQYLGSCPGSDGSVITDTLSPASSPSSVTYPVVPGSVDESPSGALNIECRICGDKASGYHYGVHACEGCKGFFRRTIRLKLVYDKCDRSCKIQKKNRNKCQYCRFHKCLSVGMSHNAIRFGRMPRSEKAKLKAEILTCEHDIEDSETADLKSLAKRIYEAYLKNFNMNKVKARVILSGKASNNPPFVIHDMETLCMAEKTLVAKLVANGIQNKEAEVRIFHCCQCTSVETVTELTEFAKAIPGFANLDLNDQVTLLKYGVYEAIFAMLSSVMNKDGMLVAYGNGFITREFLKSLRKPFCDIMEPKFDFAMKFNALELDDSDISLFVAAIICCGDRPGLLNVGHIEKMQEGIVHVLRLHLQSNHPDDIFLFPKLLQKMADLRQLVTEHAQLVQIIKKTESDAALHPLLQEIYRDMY

[2] = target: T2, Peroxisome proliferator-activated receptor gamma (Homo sapiens, UniProt P37231); assay type: functional, cell-based, CV-1
T2 sequence (P37231 whole entry): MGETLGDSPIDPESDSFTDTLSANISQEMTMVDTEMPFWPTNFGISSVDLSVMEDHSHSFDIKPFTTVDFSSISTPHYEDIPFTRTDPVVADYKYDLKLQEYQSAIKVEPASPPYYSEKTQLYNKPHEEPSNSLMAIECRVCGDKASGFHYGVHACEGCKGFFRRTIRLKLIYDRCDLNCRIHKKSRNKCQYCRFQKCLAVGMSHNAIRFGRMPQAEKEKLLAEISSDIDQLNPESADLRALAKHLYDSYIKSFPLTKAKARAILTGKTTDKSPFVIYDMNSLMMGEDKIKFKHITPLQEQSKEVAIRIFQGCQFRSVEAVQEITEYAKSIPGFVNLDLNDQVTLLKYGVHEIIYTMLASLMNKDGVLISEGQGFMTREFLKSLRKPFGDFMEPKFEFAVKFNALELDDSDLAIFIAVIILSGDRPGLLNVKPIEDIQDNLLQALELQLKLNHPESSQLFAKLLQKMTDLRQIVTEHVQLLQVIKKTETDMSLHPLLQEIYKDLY

[3] = target: T3, Peroxisome proliferator-activated receptor delta (Homo sapiens, UniProt Q03181); test: Agonist activity at human PPARdelta-LBD expressed in CV1 cells co-transfected with Gal4 after 40 hrs by luciferase based transactivation assay; assay type: functional, cell-based, CV-1
T3 sequence (Q03181 whole entry): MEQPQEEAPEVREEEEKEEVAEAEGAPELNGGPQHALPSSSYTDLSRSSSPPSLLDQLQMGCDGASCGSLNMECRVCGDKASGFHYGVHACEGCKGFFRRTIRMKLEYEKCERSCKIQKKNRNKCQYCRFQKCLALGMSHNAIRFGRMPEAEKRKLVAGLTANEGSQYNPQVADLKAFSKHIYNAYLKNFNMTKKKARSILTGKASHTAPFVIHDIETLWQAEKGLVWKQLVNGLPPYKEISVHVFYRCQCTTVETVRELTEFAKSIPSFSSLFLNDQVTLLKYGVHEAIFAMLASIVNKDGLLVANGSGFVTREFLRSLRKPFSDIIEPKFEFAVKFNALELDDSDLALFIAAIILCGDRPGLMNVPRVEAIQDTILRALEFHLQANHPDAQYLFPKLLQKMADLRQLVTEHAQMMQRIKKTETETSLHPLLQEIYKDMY

Rattus norvegicus [4] = species: Rattus norvegicus; test: Induction of oligodendrocyte precursor cell differentiation isolated from Wistar rat fetal brain cortex at 0.1 uM after 3 days by anti O1-antibody immunostaining method; assay type: functional
Rattus norvegicus [5] = species: Rattus norvegicus; test: Induction of oligodendrocyte precursor cell differentiation isolated from Wistar rat fetal brain cortex at 0.01 uM after 3 days by anti O1-antibody immunostaining method; assay type: functional
Outline: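 Primary mixed cultures from fetal Wistar rat cortex, with OPCs enriched on a Percoll gradient. Cells seeded at 1 × 10⁴/cover glass and cultured 4 days at 37 °C, 5% CO₂, then exposed to compound in DMSO (0.01% final) for 3 days; vehicle control 0.01% DMSO. Anti-O1 immunostaining, random images; stained area measured and given relative to control mean (100%).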

Rattus norvegicus [6] = species: Rattus norvegicus; test: Induction of oligodendrocyte precursor cell differentiation isolated from Wistar rat fetal brain cortex at 0.03 uM after 3 days by anti O1-antibody immunostaining method; assay type: functional

Compound | EC50 [1] [µM] | EC50 [2] [µM] | EC50 [3] [nM] | Activity (Rattus norvegicus [4]) | Activity (Rattus norvegicus [5]) | Activity (Rattus norvegicus [6])
CC(C)c1oc(-c2ccccc2O)nc1CCc1noc2cc(OC(C)(C)C(=O)O)ccc12 | 10.4 | 14.6 | 900 |  |  | 
COc1ccc(CC2SC(=O)NC2=O)cc1C(=O)NCc1ccc(C(F)(F)F)cc1 (centres undefined) |  |  | > 10000 | inactive |  | 
Cc1cc2c(CCc3nc(-c4ccc(Cl)cc4Cl)oc3C(C)C)noc2cc1OCC(=O)O |  |  |  | Active |  | 
CC(C)c1oc(-c2ccccc2Cl)nc1CCc1noc2cc(OC(C)(C)C(=O)O)ccc12 | 34.1 | 31.1 | 1300 |  |  | 
Cc1cc2c(CCc3sc(-c4ccc(C(F)(F)F)cc4)nc3C(C)C)noc2cc1OC(C)(C)C(=O)O | 0.2 | 0.91 | 11 | Active | Active | Active
Cc1oc(-c2ccccc2)nc1CCc1noc2cc(OC(C)(C)C(=O)O)ccc12 | 12.9 | 20.8 | 14900 |  |  | 
CC(C)(Oc1ccc2c(CCc3nc(-c4ccccc4Cl)oc3C(C)(C)C)noc2c1)C(=O)O | > 10 | > 10 | > 10000 |  |  | 
CC(C)c1oc(-c2c(Cl)cccc2Cl)nc1CCc1noc2cc(OC(C)(C)C(=O)O)ccc12 | > 10 | > 10 | > 10000 |  |  | 
CC(C)c1nc(-c2ccc(C(F)(F)F)cc2)sc1CCc1noc2cc(OC(C)(C)C(=O)O)ccc12 | 0.83 | 5.1 | 21 |  |  | 
CCc1oc(-c2ccccc2)nc1CCc1noc2cc(OC(C)(C)C(=O)O)ccc12 | 14.7 | 25.1 | 6700 |  |  | 
CCCc1oc(-c2ccccc2Cl)nc1CCc1noc2cc(OC(C)(C)C(=O)O)ccc12 | 13.9 | 26.4 | 5400 |  |  | 
CC(C)c1oc(-c2ccc(C(C)(C)C)cc2)nc1CCc1noc2cc(OC(C)(C)C(=O)O)ccc12 | 2.9 | 1 | 1200 |  |  | 
CCCCc1ccc(-c2nc(CCc3noc4cc(OC(C)(C)C(=O)O)ccc34)c(C(C)C)o2)cc1 | 3.3 | 2.6 | 700 |  |  | 
CCCc1oc(-c2ccccc2)nc1CCc1noc2cc(OC(C)(C)C(=O)O)ccc12 | 13.2 | 19.1 | 9800 |  |  | 
CCCCCCc1oc(-c2ccccc2Cl)nc1CCc1noc2cc(OC(C)(C)C(=O)O)ccc12 | 2.3 | 5.9 | 2000 |  |  | 
CC(C)c1oc(-c2ccc(Cl)cc2Cl)nc1CCc1noc2cc(OC(C)(C)C(=O)O)ccc12 | 8.6 | 26.3 | 100 |  |  | 
Cc1cc(SCc2sc(-c3ccc(C(F)(F)F)cc3)nc2C)ccc1OCC(=O)O |  |  |  | Active | Active | Active
CC(C)c1oc(-c2ccccc2C(F)(F)F)nc1CCc1noc2cc(OC(C)(C)C(=O)O)ccc12 | > 10 | > 10 | > 10000 |  |  | 
